Test results published in ChEMBL document CHEMBL3853346, “Synthesis of arylated coumarins by Suzuki-Miyaura cross-coupling. Reactions and anti-HIV activity” (Bioorg Med Chem, 2016).
In brackets after ≈: the same amount, converted by molar mass.

Assays:
[1] = tested on: Human immunodeficiency virus 1; experiment: Antiviral activity against HIV-1 3B infected in human MT-4 cells assessed as protection against virus induced cytopathic effect after 5 days by MTT assay; type: functional, cell-based; conditions: Human immunodeficiency virus 1, 3B, MT4, 120 h
How it was run: (§1)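 MT-4 cells, exponentially growing, resuspended at 6 x 10⁵ cells/mL and infected with HIV-1 IIIB or HIV-2 ROD at 100-300 CCID50. Test compounds added as serial 5-fold dilutions in triplicate wells at the start. Untreated infected and mock-infected controls included. Viability read by MTT spectrophotometrically 5 days post-infection. EC50 is the concentration giving 50% protection from virus-induced cytopathic effect.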

[2] = Antiviral activity against HIV-2 ROD infected in human MT-4 cells assessed as protection against virus induced cytopathic effect after 5 days by MTT assay; type: functional, cell-based, Human immunodeficiency virus type 2 (ISOLATE ROD); conditions: Human immunodeficiency virus 2, MT4, 120 h; how it was run: as §1
[3] = Cytotoxicity against human MT4 cells assessed as reduction in cell viability after 5 days by MTT assay; type: toxicity, cell-based
How it was run: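 Mock-infected MT-4 cells (6 x 10⁵ cells/mL) were run in parallel with the infected series. Serial 5-fold compound dilutions were tested in triplicate wells, with culture medium in place of virus. Viability was measured by MTT at day 5. CC50 is the concentration that reduces viability of mock-infected cells by 50%.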

[4] = Selectivity index, ratio of CC50 for human MT-4 cells to IC50 for HIV-1 3B infected in human MT-4 cells; type: functional, MT4
How it was run: (§2)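 Selectivity index is CC50 in mock-infected MT-4 cells divided by IC50 against HIV-1 IIIB or HIV-2 ROD. Both values come from parallel 5-day MTT assays in the same plates.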

[5] = Selectivity index, ratio of CC50 for human MT-4 cells to IC50 for HIV-2 ROD infected in human MT-4 cells; type: functional, MT4; how it was run: as §2

SMILES | IC50 [1] [µg/mL] | IC50 [2] [µg/mL] | CC50 at 120 h [3] [µg/mL] | Ratio CC50/IC50 [4] | Ratio CC50/IC50 [5]
Cc1cc(=O)oc2cc(-c3ccc(F)cc3)c(OS(=O)(=O)C(F)(F)F)cc12 | > 10.6 | > 10.6 | 10.6 (≈ 26.4 µM) | <1 | <1
Cc1cc(=O)oc2cc(-c3ccc(C(C)(C)C)cc3)c(OS(=O)(=O)C(F)(F)F)cc12 | > 10.3 | > 10.3 | 10.3 (≈ 23.3 µM) | <1 | <1
Cc1cc(C)cc(-c2cc3oc(=O)cc(C)c3cc2-c2cc(C)cc(C)c2)c1 | 4.57 (≈ 12.4 µM) | > 14.4 | 14.4 (≈ 39.1 µM) | 3 | <1
Cc1cc(=O)oc2cc(-c3ccc(Cl)cc3)c(OS(=O)(=O)C(F)(F)F)cc12 | > 30.6 | > 35.6 | 35.6 (≈ 85.1 µM) | <1 | <1
CCOc1ccc(-c2cc3oc(=O)cc(C)c3cc2OS(=O)(=O)C(F)(F)F)cc1 | > 27.2 | > 27.2 | ≥ 27.2 | < 1 | <1
Cc1cc(=O)oc2cc(-c3ccccc3)c(-c3ccccc3)cc12 | > 13.8 | > 13.8 | 13.8 (≈ 44.1 µM) | <1 | <1
COc1cccc(-c2cc3oc(=O)cc(C)c3cc2OS(=O)(=O)C(F)(F)F)c1 | > 18.9 | > 18.9 | 18.9 (≈ 45.5 µM) | <1 | <1
Cc1cccc(-c2cc3oc(=O)cc(C)c3cc2OS(=O)(=O)C(F)(F)F)c1 | 13.2 (≈ 33.1 µM) | > 61.3 | 61.3 (≈ 154 µM) | 5 | <1
COc1ccc(-c2cc3oc(=O)cc(C)c3cc2OS(=O)(=O)C(F)(F)F)c(OC)c1OC | > 2.13 | > 2.13 | 2.13 (≈ 4.49 µM) | <1 | <1
CCOc1ccc(-c2cc3oc(=O)cc(C)c3cc2-c2ccc(OCC)cc2)cc1 | > 37.3 | > 37.3 | 37.3 (≈ 93.2 µM) | <1 | <1
COc1ccc(-c2cc3oc(=O)cc(C)c3cc2-c2cccc(C)c2)cc1 | > 7.4 | > 7.4 | 7.4 (≈ 20.8 µM) | <1 | <1
Cc1cc(=O)oc2cc(-c3ccccc3)c(OS(=O)(=O)C(F)(F)F)cc12 | > 12.5 | > 12.5 | 12.6 (≈ 32.7 µM) | <1 | <1
Cc1ccnc2c1NC(=O)c1cccnc1N2C1CC1 [NEVIRAPINE] |  | > 4 | > 4 | >80 | <1
Cc1cc(=O)oc2cc(OS(=O)(=O)C(F)(F)F)c(OS(=O)(=O)C(F)(F)F)cc12 | > 43.5 | > 43.5 | 43.5 (≈ 95.3 µM) | <1 | <1
Cc1cc(=O)oc2cc(-c3ccc(Cl)cc3)c(-c3ccc(Cl)cc3)cc12 | > 16 | > 16 | 16 (≈ 41.9 µM) | <1 | <1
Cc1cc(C)cc(-c2cc3oc(=O)cc(C)c3cc2OS(=O)(=O)C(F)(F)F)c1 | > 33.1 | > 33.1 | 33.1 (≈ 80.3 µM) | <1 | <1
COc1ccc(-c2cc3oc(=O)cc(C)c3cc2-c2ccc(OC)cc2)cc1 | > 11 | > 11 | 11 (≈ 29.5 µM) | <1 | <1
COc1ccc(-c2cc3oc(=O)cc(C)c3cc2-c2ccc(F)cc2)cc1 | > 10.9 | > 10.9 | 10.9 (≈ 30.3 µM) | <1 | <1
Cc1cc(=O)oc2cc(-c3ccc(C(F)(F)F)cc3)c(OS(=O)(=O)C(F)(F)F)cc12 | > 80.3 | > 80.3 | 80.3 (≈ 178 µM) | <1 | <1
Cc1ccc(-c2cc3oc(=O)cc(C)c3cc2OS(=O)(=O)C(F)(F)F)cc1 | > 11 | > 11 | 11 (≈ 27.6 µM) | <1 | <1
Cc1cn([C@H]2C[C@H](N=[N+]=[N-])[C@@H](CO)O2)c(=O)[nH]c1=O [ZIDOVUDINE] |  | 0.00094 (≈ 0.00352 µM) | > 25 | >11363 | >26596
COc1ccc(-c2cc3oc(=O)cc(C)c3cc2-c2cc(C)cc(C)c2)cc1 | > 2.08 | > 2.08 | 2.08 (≈ 5.61 µM) | <1 | <1
COc1ccc(-c2cc3oc(=O)cc(C)c3cc2-c2ccc(Cl)cc2)cc1 | > 2.06 | > 2.06 | 2.06 (≈ 5.47 µM) | <1 | <1
COc1ccc(-c2cc3oc(=O)cc(C)c3cc2OS(=O)(=O)C(F)(F)F)cc1 | > 10.6 | > 10.6 | ≥ 10.6 | <1 | <1
